Active and inactive are the calls of the source. The calls are words filed in the database; no cut-off is given here.
How the values were obtained:
[1] = target: T1, C-X-C chemokine receptor type 2 (Homo sapiens, UniProt P25025); test: Antagonist activity at CXCR2 in human PMNs assessed as inhibition of CXCL1-induced intracellular Ca2+ release by fluorescence based calcium flux assay; format: functional, cell-based
T1 sequence (P25025 whole entry): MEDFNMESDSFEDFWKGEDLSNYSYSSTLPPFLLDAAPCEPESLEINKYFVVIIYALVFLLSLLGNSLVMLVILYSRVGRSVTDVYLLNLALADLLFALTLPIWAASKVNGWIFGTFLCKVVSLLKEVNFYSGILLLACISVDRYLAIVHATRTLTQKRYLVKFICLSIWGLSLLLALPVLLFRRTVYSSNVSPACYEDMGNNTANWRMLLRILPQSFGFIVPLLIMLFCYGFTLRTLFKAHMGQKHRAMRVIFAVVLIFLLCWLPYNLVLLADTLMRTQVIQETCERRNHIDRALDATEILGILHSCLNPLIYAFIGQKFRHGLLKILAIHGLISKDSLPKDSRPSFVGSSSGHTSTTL

[2] = target: T2, C5a anaphylatoxin chemotactic receptor 1 (Homo sapiens, UniProt P21730); test: Antagonist activity at C5a receptor in human PMNs assessed as inhibition of C5a-induced intracellular Ca2+ release by fluorescence based calcium flux assay; format: functional, cell-based
T2 sequence (P21730 whole entry): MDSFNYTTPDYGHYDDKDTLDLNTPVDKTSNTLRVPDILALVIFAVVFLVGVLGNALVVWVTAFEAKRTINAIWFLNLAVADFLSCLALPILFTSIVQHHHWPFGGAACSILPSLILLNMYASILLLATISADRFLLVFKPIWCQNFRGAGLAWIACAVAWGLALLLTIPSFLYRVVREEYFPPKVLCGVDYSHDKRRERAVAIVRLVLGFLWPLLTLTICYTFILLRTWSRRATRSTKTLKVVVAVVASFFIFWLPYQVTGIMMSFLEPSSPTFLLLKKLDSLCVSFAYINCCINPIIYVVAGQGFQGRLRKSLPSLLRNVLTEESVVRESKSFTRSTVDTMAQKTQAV

[3] = target: Interleukin-8 receptors, CXCR1/CXCR2 (Homo sapiens) (UniProt P25025+P25024); test: Antagonist activity at CXCR1/CXCR2 in human PMNs assessed as inhibition of CXCL8-induced intracellular Ca2+ release at 1 uM by fluorescence based calcium flux assay; format: functional, cell-based
In short: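 Dye-loaded hPMNs were preincubated with compound or 1% DMSO at 37 °C for 30 min, then resuspended in HBSS+ with compound re-added. […] Fluorescence (ex 485/em 525) was read every 5 s for 240–500 s at room temperature, and the max–min response was expressed as % of the DMSO control.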

[4] = target: T3, Interleukin-8 receptors, CXCR1/CXCR2 (Homo sapiens, UniProt P25025+P25024); test: Antagonist activity at CXCR1/CXCR2 in human PMNs assessed as inhibition of CXCL8-induced intracellular Ca2+ release by fluorescence based calcium flux assay; format: functional, cell-based
T3 sequence (P25025 whole entry): T1 sequence (P25025 whole entry)
T3 sequence (P25024 whole entry): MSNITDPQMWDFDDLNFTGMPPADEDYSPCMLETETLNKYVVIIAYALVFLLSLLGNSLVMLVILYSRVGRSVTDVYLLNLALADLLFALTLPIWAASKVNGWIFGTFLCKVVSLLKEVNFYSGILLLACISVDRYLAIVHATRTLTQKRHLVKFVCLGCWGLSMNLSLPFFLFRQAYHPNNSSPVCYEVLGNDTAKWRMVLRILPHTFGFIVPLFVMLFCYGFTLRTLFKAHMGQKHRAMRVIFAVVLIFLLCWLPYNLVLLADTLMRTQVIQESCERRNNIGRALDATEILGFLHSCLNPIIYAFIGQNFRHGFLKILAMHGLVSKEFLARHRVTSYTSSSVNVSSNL

[5] = target: T4, C-X-C chemokine receptor type 2 (Homo sapiens) (UniProt P25025); test: Displacement of [125I]CXCL8 from human CXCR2 expressed in HEK293 cell membranes up to 10 uM by liquid scintillation counting method
T4 sequence (whole entry): T1 sequence (P25025 whole entry)
In short: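 After 1 h at room temperature, membranes were filtered and counted by scintillation. Results were expressed as % of control specific binding.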

[6] = target: T4, C-X-C chemokine receptor type 2 (Homo sapiens); test: Antagonist activity at human CXCR2 expressed in HEK293 cells assessed as reduction in CXCL8-induced ERK1/2 phosphorylation at 10 uM after 30 mins by Western blotting method; format: cell-based
In short: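 Cells were lysed at 0, 5, 15 and 30 min. About 50 μg of protein was run on 10% SDS-PAGE, blotted, and probed for phospho-ERK1/2 and total ERK1/2 with an HRP secondary.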

[7] = target: T5, C-X-C chemokine receptor type 1 (Homo sapiens, UniProt P25024); test: Antagonist activity at human CXCR1 expressed in HEK293 cells assessed as inhibition of CXCL8-induced intracellular Ca2+ release by fluorescence based calcium flux assay; format: functional, cell-based
T5 sequence (P25024 whole entry): T3 sequence (P25024 whole entry)
In short: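 HEK293 cells were stably transfected with human CXCR1, with a pooled polyclonal line selected in 800 μg/mL G418. […] Fluorescence was read at ex 485/em 525, and max–min was taken as % of control.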

[8] = target: T4, C-X-C chemokine receptor type 2 (Homo sapiens); test: Effect on cell surface expression of human CXCR2 expressed in HEK293 cell […] at 10 uM incubated for 60 mins by FACS method; format: cell-based
In short: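 Stably CXCR2-expressing HEK293 cells were pretreated with 10 μM compound or 1% DMSO for 60 min. They were stained with PE-conjugated anti-human CXCR2 mAb (1:100) at 4 °C for 60 min, fixed in 2% formaldehyde and analysed by flow cytometry. Non-expressing HEK293 cells served as the negative control.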

[9] = target: T1, C-X-C chemokine receptor type 2; test: Antagonist activity at human CXCR2 expressed in HEK293 cells assessed as inhibition of […]-induced [35S]GTPgammaS binding after 60 mins; format: functional, cell-based
In short: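 HEK293 cells stably expressing human CXCR2 were pretreated with compound, then lysed (5 mM Tris-HCl pH 7.5, EDTA, EGTA) and membranes spun at 30000g. […] Nonspecific binding was taken with 10 μM GTPγS. IC50 came from nonlinear regression.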

Mus musculus = test: Antiinflammatory activity in CD1 Swiss mouse air pouch model of inflammation assessed as reduction in total cell count in inflammatory infiltrate at 0.2 mg/kg, iv dosed 3 hrs before carrageenan challenge and measured 4 hrs post carrageenan challenge by trypan blue staining based hemocytometry; format: functional, organism-based; parameters: dose 0.2 mg/kg
In short: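 Male CD1 Swiss mice aged 10–15 weeks received a 2 mL subcutaneous dorsal air injection, reinflated with 1.5 mL the next day. Compound in 20:20:80 PEG400:DMF:saline, or vehicle, was given iv by tail vein (n=5 per group). After 3 h, 1 mL of 2% carrageenan in PBS, or PBS, was injected into the pouch. After 4 h, pouch fluid plus a 2 mL PBS wash was collected, and trypan blue-stained cells were counted by hemocytometer. Statistics used Student's t-test.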

[10] = target: T1, C-X-C chemokine receptor type 2; test: Antagonist activity at human CXCR2 expressed in HEK293 cells assessed as inhibition of CXCL8-induced intracellular Ca2+ release by fluorescence based calcium flux assay; format: functional, cell-based
fMet-Leu-Phe receptor = target: T6, fMet-Leu-Phe receptor (Homo sapiens, UniProt P21462); test: Antagonist activity at fMLF receptor in human PMNs assessed as inhibition of fMLF-induced intracellular Ca2+ release by fluorescence based calcium flux assay; format: functional, cell-based
T6 sequence (P21462 whole entry): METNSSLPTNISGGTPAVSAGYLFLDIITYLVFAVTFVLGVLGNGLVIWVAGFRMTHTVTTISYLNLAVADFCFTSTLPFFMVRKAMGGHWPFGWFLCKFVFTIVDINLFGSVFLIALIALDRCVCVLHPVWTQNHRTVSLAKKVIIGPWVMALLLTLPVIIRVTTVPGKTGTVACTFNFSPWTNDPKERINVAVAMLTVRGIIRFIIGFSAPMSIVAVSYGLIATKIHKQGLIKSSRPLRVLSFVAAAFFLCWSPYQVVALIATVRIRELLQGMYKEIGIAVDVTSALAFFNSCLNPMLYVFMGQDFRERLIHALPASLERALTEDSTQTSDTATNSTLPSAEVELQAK

[11] = target: Platelet-activating factor receptor (Homo sapiens, UniProt P25105); test: Antagonist activity at platelet-activating factor receptor in human PMNs assessed as inhibition of PAF-induced intracellular Ca2+ release by fluorescence based calcium flux assay; format: functional, cell-based
Chain of Platelet-activating factor receptor (P25105 whole entry): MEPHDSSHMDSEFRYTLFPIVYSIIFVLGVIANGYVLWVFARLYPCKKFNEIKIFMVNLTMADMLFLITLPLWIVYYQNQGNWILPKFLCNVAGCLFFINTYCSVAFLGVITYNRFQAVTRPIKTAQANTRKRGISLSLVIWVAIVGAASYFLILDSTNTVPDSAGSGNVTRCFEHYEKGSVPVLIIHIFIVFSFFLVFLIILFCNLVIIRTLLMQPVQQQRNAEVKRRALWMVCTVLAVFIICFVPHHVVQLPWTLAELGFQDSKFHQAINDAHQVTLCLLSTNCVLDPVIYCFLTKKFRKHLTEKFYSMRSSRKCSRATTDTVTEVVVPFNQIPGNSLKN

Row | SMILES | IC50 [1] [µM] | further results
1 | O=C(Nc1ccc(F)cc1)c1ccc(SCc2ccccc2O)nc1 | 0.277 | –
2 | Cc1n[nH]c(C)c1CCSc1ccc(C(=O)Nc2ccc(F)cc2)cn1 | > 5 | –
3 | CCOP(=O)(CSc1ccc(C(=O)Nc2ccc(F)cc2)cn1)OCC | > 10 | –
4 | O=C(Nc1ccc(F)cc1)c1ccc(SCC2CCOCC2)nc1 | > 5 | –
5 | O=C(O)c1ccc(NC(=O)c2ccc(SCc3ccccc3B(O)O)nc2)cc1 | > 10 | –
6 | O=C(c1ccc(SCc2ccccc2B(O)O)nc1)N(CC1CCCCN1)c1ccc(F)cc1 (stereo unspecified) | > 5 | –
7 | O=C(Nc1ccc(F)cc1)c1ccc(Sc2ccccc2)nc1 | > 10 | –
8 | Cc1cccc(CSc2ccc(C(=O)Nc3ccc(F)cc3)cn2)c1F | > 10 | –
9 | Cc1onc(-c2ccccc2)c1CSc1ccc(C(=O)Nc2ccc(F)cc2)cn1 | > 5 | –
10 | Cc1nc(-c2ccccc2)sc1CSc1ccc(C(=O)Nc2ccc(F)cc2)cn1 | > 5 | –
11 | O=C(Nc1ccc(-c2nn[nH]n2)cc1)c1ccc(SCc2ccccc2B(O)O)nc1 | > 10 | –
12 | O=C(Nc1ccc(F)cc1)c1ccc(SCc2cccc(OC(F)(F)F)c2)nc1 | > 10 | –
13 | O=C(Nc1ccc(F)cc1)c1ccc(SCc2ccc(-n3cccc3)cc2)nc1 | > 10 | –
14 | Cc1nc(-c2ccc(CSc3ccc(C(=O)Nc4ccc(F)cc4)cn3)cc2)no1 | > 5 | –
15 | Cc1nc(-c2cccc(CSc3ccc(C(=O)Nc4ccc(F)cc4)cn3)c2)cs1 | > 5 | –
16 | COC(=O)c1cccc(CSc2ccc(C(=O)Nc3ccc(F)cc3)cn2)c1 | > 5 | –
17 | O=C(Nc1ccc(F)cc1)c1ccc(SC[N+](=O)[O-])nc1 | > 10 | –
18 | O=C(Nc1ccc(F)cc1)c1ccc(SCS(=O)(=O)c2ccccc2)nc1 | > 5 | –
19 | O=C(O)c1ccc(CSc2ccc(C(=O)Nc3ccc(F)cc3)cn2)cc1 | > 10 | –
20 | Cc1nc(-c2ccc(C(F)(F)F)cc2)sc1CSc1ccc(C(=O)Nc2ccc(F)cc2)cn1 | > 10 | –

Row | SMILES | IC50 [1] [µM] | further results
21 | Cc1nc(-c2ccc(CSc3ccc(C(=O)Nc4ccc(F)cc4)cn3)cc2)cs1 | > 10 | –
22 | O=C(Nc1ccc(F)cc1)c1ccc(SCc2ccc(OC(F)(F)F)cc2)nc1 | > 10 | –
23 | COC(=O)c1ccc(CSc2ccc(C(=O)Nc3ccc(F)cc3)cn2)cc1 | > 10 | –
24 | Cc1noc(-c2ccccc2)c1CSc1ccc(C(=O)Nc2ccc(F)cc2)cn1 | > 10 | –
25 | O=C(Nc1ccc(F)cc1)c1ccc(SCc2ccc([N+](=O)[O-])cc2)nc1 | > 5 | –
26 | Cc1nc(-c2cccc(CSc3ccc(C(=O)Nc4ccc(F)cc4)cn3)c2)no1 | > 10 | –
27 | O=C(Nc1ccc(F)cc1)c1ccc(SCc2ccccc2-c2cccs2)nc1 | > 5 | –
28 | O=C(Nc1ccc(F)cc1)c1ccc(SCc2ccc(C(F)(F)F)o2)nc1 | > 5 | –
29 | O=C(Nc1ccc(F)cc1)c1ccc(SCc2ccc(-n3cncn3)cc2)nc1 | > 10 | –
30 | O=C(Nc1ccc(F)cc1)c1ccc(SCc2cccc(-n3cccc3)c2)nc1 | > 10 | –
31 | O=C(Nc1ccc(F)cc1)c1ccc(SCC2CCCCO2)nc1 (stereo unspecified) | > 5 | –
32 | O=C(O)CSc1ccc(C(=O)Nc2ccc(F)cc2)cn1 | > 5 | –
33 | O=C(Nc1ccc(F)cc1)c1ccc(SC2CCOC2=O)nc1 (stereo unspecified) | > 5 | –
34 | Cc1cc(CSc2ccc(C(=O)Nc3ccc(F)cc3)cn2)no1 | > 5 | –
35 | O=C(Nc1ccc(F)cc1)c1ccc(SCc2ccccc2B(O)O)nc1 | – | IC50 [2]: > 5 µM; inhibition [3]: Active; IC50 [4]: 0.036 µM; inhibition [5]: inactive; inhibition [6]: Active; IC50 [7]: 0.88 µM; Activity [8]: inactive; IC50 [9]: 0.06 µM; inhibition (Mus musculus): Active; IC50 [10]: 0.21 µM; IC50 (fMet-Leu-Phe receptor): > 5 µM; IC50 [11]: > 5 µM
36 | Cc1nn(-c2ccccc2)nc1CSc1ccc(C(=O)Nc2ccc(F)cc2)cn1 | > 5 | –
37 | O=C(Nc1ccc(F)cc1)c1ccc(SCc2ccc(-n3cccn3)cc2)nc1 | > 10 | –
38 | O=C(Nc1ccc(F)cc1)c1ccc(SCC2CCN(C(=O)OCc3ccccc3)CC2)nc1 | > 10 | –
39 | O=C(Nc1ccc(F)cc1)c1ccc(SCc2ccncc2)nc1 | > 5 | –
40 | O=C(Nc1ccc(F)cc1)c1ccc(SCc2ccc([N+](=O)[O-])o2)nc1 | > 5 | –
